{"source": "the M2OR odorant receptor database", "test_system": "T1, O5AN1", "T1 sequence (whole entry)": "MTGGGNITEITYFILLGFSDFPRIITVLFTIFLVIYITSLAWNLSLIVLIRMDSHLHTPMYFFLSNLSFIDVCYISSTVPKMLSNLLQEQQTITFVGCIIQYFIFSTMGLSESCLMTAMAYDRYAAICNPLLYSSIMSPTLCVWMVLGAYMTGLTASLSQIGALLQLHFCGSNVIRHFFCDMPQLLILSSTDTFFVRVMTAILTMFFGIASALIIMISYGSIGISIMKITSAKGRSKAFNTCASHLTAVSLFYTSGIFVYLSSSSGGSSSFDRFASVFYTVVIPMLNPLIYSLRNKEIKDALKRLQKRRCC", "conditions": "stereoisomer not certain", "procedure,_shortened": "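Assay methods differ from source to source, frequently being transient luciferase assays in mammalian cell lines. For each receptor–molecule pair, the label responsive (active) applies when the original authors judged the measured signal statistically different from baseline, and non-responsive (inactive) applies otherwise.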", "data": [{"molecule": "CCC(=O)OCC(C)(C)OC(C)C1CCCC(C)(C)C1", "note": "(configuration not stated)", "values": [{"measurement": "odorant receptor agonist call", "value": "inactive"}]}, {"molecule": "CC1CC=CCCCCCCCCCC(=O)C1", "note": "(configuration not stated)", "values": [{"measurement": "odorant receptor agonist call", "value": "active"}]}]}
